# Assays:
# [1] = molecular target: D(3) dopamine receptor (Homo sapiens, UniProt P35462); assay: Binding affinity for human Dopamine receptor D3 expressed in CHO cells; type: cell-based
# [2] = molecular target: D(2) dopamine receptor (Homo sapiens, UniProt P14416); assay: Binding affinity for human Dopamine receptor D2 expressed in CHO cells; type: cell-based
# [3] = Compound was evaluated for its Half life in rat; settings: in vivo
# [4] = Oral bioavailability in rat; settings: in vivo
# [5] = molecular target: 5-hydroxytryptamine receptor 1D (Homo sapiens, UniProt P28221); assay: Binding activity against human 5-hydroxytryptamine 1D receptor
# [6] = molecular target: 5-hydroxytryptamine receptor 1B (Homo sapiens, UniProt P28222); assay: Binding activity against human 5-hydroxytryptamine 1B receptor
# How it was run: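 Radioligand competition binding to human receptor, run by a procedure described in an earlier paper. Binding curves were fitted with an iterative four-parameter logistic model to give IC50, which was then converted to pKi.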
# [7] = Compound was evaluated for Blood clearance in rat; settings: whole blood
# [8] = molecular target: Cytochrome P450 2D6 (Homo sapiens, UniProt P10635); assay: Inhibition of cytochrome P450 2D6; type: ADME
# Sequence of Cytochrome P450 2D6 (P10635 whole entry): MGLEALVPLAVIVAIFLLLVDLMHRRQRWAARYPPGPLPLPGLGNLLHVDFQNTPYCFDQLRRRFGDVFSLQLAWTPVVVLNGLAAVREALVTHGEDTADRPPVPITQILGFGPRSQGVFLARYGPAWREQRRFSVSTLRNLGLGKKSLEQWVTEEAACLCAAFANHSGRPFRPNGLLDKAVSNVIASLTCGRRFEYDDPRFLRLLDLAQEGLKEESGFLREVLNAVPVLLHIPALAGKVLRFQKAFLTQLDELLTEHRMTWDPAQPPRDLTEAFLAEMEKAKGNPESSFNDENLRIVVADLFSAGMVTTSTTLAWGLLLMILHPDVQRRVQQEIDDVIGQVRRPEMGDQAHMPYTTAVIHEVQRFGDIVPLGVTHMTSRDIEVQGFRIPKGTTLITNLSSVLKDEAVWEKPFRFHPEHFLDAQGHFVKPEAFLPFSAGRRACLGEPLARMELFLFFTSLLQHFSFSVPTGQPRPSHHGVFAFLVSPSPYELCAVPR
# Sequence of 5-hydroxytryptamine receptor 1D (P28221 whole entry): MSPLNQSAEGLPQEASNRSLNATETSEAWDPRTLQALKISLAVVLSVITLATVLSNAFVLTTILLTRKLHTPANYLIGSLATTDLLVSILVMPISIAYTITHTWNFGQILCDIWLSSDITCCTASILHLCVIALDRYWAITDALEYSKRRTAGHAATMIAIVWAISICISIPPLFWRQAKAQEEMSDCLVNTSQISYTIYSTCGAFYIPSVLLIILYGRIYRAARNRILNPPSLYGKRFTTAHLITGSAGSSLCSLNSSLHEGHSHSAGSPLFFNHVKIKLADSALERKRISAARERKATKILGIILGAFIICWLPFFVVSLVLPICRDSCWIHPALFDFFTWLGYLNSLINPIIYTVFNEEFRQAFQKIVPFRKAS
# Sequence of D(2) dopamine receptor (P14416 whole entry): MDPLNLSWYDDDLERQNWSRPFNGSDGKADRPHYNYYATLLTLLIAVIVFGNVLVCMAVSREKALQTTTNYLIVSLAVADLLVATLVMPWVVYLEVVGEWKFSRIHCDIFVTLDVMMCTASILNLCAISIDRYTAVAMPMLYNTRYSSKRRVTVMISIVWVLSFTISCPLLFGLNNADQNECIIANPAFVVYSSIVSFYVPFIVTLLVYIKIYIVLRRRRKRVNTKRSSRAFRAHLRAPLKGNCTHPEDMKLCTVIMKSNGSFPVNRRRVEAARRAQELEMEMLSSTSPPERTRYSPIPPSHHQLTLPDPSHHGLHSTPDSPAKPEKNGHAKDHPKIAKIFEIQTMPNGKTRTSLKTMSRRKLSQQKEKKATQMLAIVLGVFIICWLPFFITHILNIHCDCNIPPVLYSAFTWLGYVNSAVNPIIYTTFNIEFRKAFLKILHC
# Sequence of D(3) dopamine receptor (P35462 whole entry): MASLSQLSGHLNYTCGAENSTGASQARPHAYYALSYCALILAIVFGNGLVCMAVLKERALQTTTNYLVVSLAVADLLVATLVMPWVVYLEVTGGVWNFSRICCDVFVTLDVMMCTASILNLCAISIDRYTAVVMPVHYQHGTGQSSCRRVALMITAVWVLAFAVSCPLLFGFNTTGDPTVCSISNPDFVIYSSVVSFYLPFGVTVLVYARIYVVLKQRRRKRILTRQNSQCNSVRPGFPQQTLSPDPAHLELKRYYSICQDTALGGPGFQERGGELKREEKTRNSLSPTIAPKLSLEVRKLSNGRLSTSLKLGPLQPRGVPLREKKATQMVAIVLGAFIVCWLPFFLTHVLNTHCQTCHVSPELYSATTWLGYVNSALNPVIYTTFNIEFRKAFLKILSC
# Sequence of 5-hydroxytryptamine receptor 1B (P28222 whole entry): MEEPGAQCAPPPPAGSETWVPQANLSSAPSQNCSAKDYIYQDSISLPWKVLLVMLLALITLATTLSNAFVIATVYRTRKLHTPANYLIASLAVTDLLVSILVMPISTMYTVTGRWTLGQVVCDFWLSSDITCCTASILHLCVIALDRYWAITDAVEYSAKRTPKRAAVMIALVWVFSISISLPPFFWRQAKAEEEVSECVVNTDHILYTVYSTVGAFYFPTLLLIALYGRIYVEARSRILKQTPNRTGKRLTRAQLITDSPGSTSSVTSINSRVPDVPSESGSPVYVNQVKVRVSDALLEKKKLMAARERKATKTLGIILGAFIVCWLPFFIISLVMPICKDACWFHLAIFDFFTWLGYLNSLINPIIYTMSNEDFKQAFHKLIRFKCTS
Compound,Ki [1],Ki [2],half-life [3],bioavailability [4],Ki [5],Ki [6],clearance [7],IC50 [8],Inhibition [8]
N#Cc1ccc2c(c1)CN(CC[C@H]1CC[C@H](NC(=O)/C=C/c3c[nH]c4ccccc34)CC1)CC2,3.16 nM,126 nM,,,,,,,
N#Cc1ccc2c(c1)CN(CC[C@H]1CC[C@H](NC(=O)/C=C/c3ccccc3)CC1)CC2,1.26 nM,158 nM,,,100 nM,158 nM,,,
CS(=O)(=O)c1cccc(/C=C/C(=O)N[C@H]2CC[C@H](CCN3CCc4cc(C#N)ccc4C3)CC2)c1.Cl,5.01 nM,316 nM,,45%,3980 nM,6310 nM,,,
N#Cc1ccc2c(c1)CCN(CC[C@H]1CC[C@H](NC(=O)/C=C/c3ccc(F)cc3)CC1)C2,3.16 nM,200 nM,,,631 nM,> 10000 nM,,,
N#Cc1ccc2c(c1)CCN(CC[C@H]1CC[C@H](NC(=O)/C=C/c3ccccc3)CC1)C2,3.16 nM,200 nM,,,316 nM,1000 nM,,,
O=C(/C=C/c1c[nH]c2ccccc12)NCCCCN1CCc2ccc(OS(=O)(=O)C(F)(F)F)cc2C1,,,,,63.1 nM,100 nM,,,
N#Cc1ccc2c(c1)CN(CCCCNC(=O)/C=C/c1c[nH]c3ccccc13)CC2,12.6 nM,794 nM,,,251 nM,158 nM,,,

# Further lines, results first:
Ki [1],Ki [2],half-life [3],bioavailability [4],Ki [5],Ki [6],clearance [7],IC50 [8],Inhibition [8],Compound
,,6.3 h,43%,100 nM,631 nM,6 mL/min/kg,800 nM,,Cl.N#Cc1ccc2c(c1)CN(CC[C@H]1CC[C@H](NC(=O)c3cc4ccccc4[nH]3)CC1)CC2
10 nM,1580 nM,,,100 nM,> 10000 nM,,,,N#Cc1ccc2c(c1)CCN(CC[C@H]1CC[C@H](NC(=O)c3ccc4ccccc4c3)CC1)C2
15.8 nM,794 nM,,,,,,,17%,Cl.N#Cc1ccc2c(c1)CCN(CC[C@H]1CC[C@H](NC(=O)c3cc4ccccc4[nH]3)CC1)C2
7.94 nM,398 nM,,,,,,,,N#Cc1ccc2c(c1)CCN(CC[C@H]1CC[C@H](NC(=O)c3cccc4ccccc34)CC1)C2

# Source: ChEMBL document CHEMBL1132939, “Design and synthesis of trans-N-[4-[2-(6-cyano-1,2,3, 4-tetrahydroisoquinolin-2-yl)ethyl]cyclohexyl]-4-quinolinecarboxamide (SB-277011): A potent and selective dopamine D(3) receptor antagonist with high oral bioavailability and CNS penetration in the rat” (J Med Chem, 2000)
